Laboratory results: ChEMBL document CHEMBL1165858, “Synthesis and biological evaluation of beta-chloro vinyl chalcones as inhibitors of TNF-alpha and IL-6 with antimicrobial activity” (Eur J Med Chem, 2010)
≈ marks a conversion by molar mass, not a printed value. Calls of active or inactive are those of the source. The calls are words filed in the database; no cut-off is given here.

Legend:
THP-1 [1] = experiment: Antiinflammatory activity in human THP1 cells assessed as inhibition of LPS-induced IL-6 secretion at 10 uM treated 30 mins before LPS challenge measured after 24 hrs by ELISA relative to control; assay type: functional
Outline: (§1)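 THP-1 cells were grown in RPMI 1640 with 10% FBS and penicillin/streptomycin, then differentiated with PMA. Compound or vehicle (0.5% DMSO) was added for 30 min at 37 °C, followed by LPS (E. coli 0127:B8, final 1 µg/mL). After 24 h at 37 °C in 5% CO2, TNF-α and IL-6 in the supernatants were quantified by ELISA. Values are the mean of n = 2.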

THP-1 [2] = experiment: Antiinflammatory activity in human THP1 cells assessed as inhibition of LPS-induced TNFalpha secretion at 10 uM treated 30 mins before LPS challenge measured after 24 hrs by ELISA relative to control; assay type: functional; outline: as §1
[3] = Cytotoxicity against […] at 10 uM; assay type: cell-based
Staphylococcus aureus = experiment: Antibacterial activity against Staphylococcus aureus NCIM 2120 after 24 hrs by disc diffusion method; assay type: functional; details: for MIC: Staphylococcus aureus, NCIM 2120, 24 h
Outline: (§2)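 Paper disc diffusion (6.25 mm Whatman no.1 discs, dry-heat sterilized at 140 °C for 1 h) loaded with compounds at different concentrations in DMSO. Discs were placed in triplicate on nutrient agar seeded with fresh bacterial culture and incubated at 37 °C for 24 h, with solvent and growth controls. Zones of inhibition (mm) and MIC, the concentration completely inhibiting growth, were recorded.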

Trichoderma viride = experiment: Antibacterial activity against Trichoderma viride TT after 72 hrs by disc diffusion method; assay type: functional; details: for MIC: Trichoderma viride, TT, 72 h
Outline: (§3)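 Agar disc diffusion against fungi. Fungi were maintained on potato dextrose agar at (25 ± 2) °C for five days before use. Compounds were dissolved in DMSO (10 mg/mL initial solutions) and loaded on discs placed on freshly seeded plates alongside a solvent control disc. Plates were held at 4 °C for 24 h for diffusion, then incubated at 37 ± 5 °C for 72 h. Zones of inhibition (mm) and MICs were recorded.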

Proteus vulgaris [4] = experiment: Antibacterial activity against Proteus vulgaris NCIM 2813 after 24 hrs by disc diffusion method; assay type: functional; details: for MIC: Proteus vulgaris, NCIM 2813, 24 h; outline: as §2
Aspergillus fumigatus = experiment: Antibacterial activity against Aspergillus fumigatus NCIM 902 after 72 hrs by disc diffusion method; assay type: functional; details: for MIC: Aspergillus fumigatus, NCIM 902, 72 h; outline: as §3
Candida albicans [5] = experiment: Antibacterial activity against Candida albicans NCIM 3100 at > 100 […] after 72 hrs by disc diffusion method; assay type: functional, organism-based
Penicillium chrysogenum [6] = experiment: Antibacterial activity against Penicillium chrysogenum NCIM 707 at > 100 […] after 72 hrs by disc diffusion method; assay type: functional, organism-based
Klebsiella pneumoniae = experiment: Antibacterial activity against Klebsiella pneumoniae NCIM 5082 after 24 hrs by disc diffusion method; assay type: functional; details: for MIC: Klebsiella pneumoniae, NCIM 5082, 24 h; outline: as §2
Escherichia coli [7] = experiment: Antibacterial activity against Escherichia coli NCIM 2065 after 24 hrs by disc diffusion method; assay type: functional; details: for MIC: Escherichia coli, NCIM 2065, 24 h; outline: as §2
Aspergillus niger [8] = experiment: Antibacterial activity against Aspergillus niger NCIM 545 at > 100 […] after 72 hrs by disc diffusion method; assay type: functional, organism-based
Bacillus subtilis [9] = experiment: Antibacterial activity against Bacillus subtilis NCIM 2546 after 24 hrs by disc diffusion method; assay type: functional; details: for MIC: Bacillus subtilis, NCIM 2546, 24 h; outline: as §2
Penicillium chrysogenum [10] = experiment: Antibacterial activity against Penicillium chrysogenum NCIM 707 after 72 hrs by disc diffusion method; assay type: functional; details: for MIC: Penicillium chrysogenum, NCIM 707, 72 h; outline: as §3
Aspergillus niger [11] = experiment: Antibacterial activity against Aspergillus niger NCIM 545 after 72 hrs by disc diffusion method; assay type: functional; details: for MIC: Aspergillus niger, NCIM 545, 72 h; outline: as §3
Candida albicans [12] = experiment: Antibacterial activity against Candida albicans NCIM 3100 after 72 hrs by disc diffusion method; assay type: functional; outline: as §3
Proteus vulgaris [13] = experiment: Antibacterial activity against Proteus vulgaris NCIM 2813 at > 100 […] after 24 hrs by disc diffusion method; assay type: functional, organism-based
Bacillus subtilis [14] = experiment: Antibacterial activity against Bacillus subtilis NCIM 2546 at > 100 […] after 24 hrs by disc diffusion method; assay type: functional, organism-based
Escherichia coli [15] = experiment: Antibacterial activity against Escherichia coli NCIM 2065 at > 100 […] after 24 hrs by disc diffusion method; assay type: functional, organism-based

Compound	inhibition at 10 µM (THP-1 [1])	inhibition at 10 µM (THP-1 [2])	Activity [3]	inhibition zone (IZ) (Staphylococcus aureus)	MIC (Staphylococcus aureus)	inhibition zone (IZ) (Trichoderma viride)	inhibition zone (IZ) (Proteus vulgaris [4])	MIC (Proteus vulgaris [4])	inhibition zone (IZ) (Aspergillus fumigatus)	MIC (Candida albicans [5])	inhibition zone (IZ) (Klebsiella pneumoniae)	MIC (Klebsiella pneumoniae)	inhibition zone (IZ) (Escherichia coli [7])	inhibition zone (IZ) (Bacillus subtilis [9])	MIC (Bacillus subtilis [9])	MIC (Trichoderma viride)	inhibition zone (IZ) (Penicillium chrysogenum [10])	MIC (Penicillium chrysogenum [10])	MIC (Aspergillus fumigatus)	MIC (Escherichia coli [7])	also measured
C[C@@H]1C[C@H]2[C@@H]3CCC4=CC(=O)C=C[C@]4(C)[C@@]3(F)[C@@H](O)C[C@]2(C)[C@@]1(O)C(=O)CO [DEXAMETHASONE]	90%	69%	Non-toxic	–	–	–	–	–	–	–	–	–	–	–	–	–	–	–	–	–	–
COc1cc(O)c(C(=O)/C=C/C=C(\Cl)c2ccc(C)cc2)c(OC)c1	36%	17%	Non-toxic	16 mm	50 µg/mL (≈ 139 µM)	13 mm	19 mm	25 µg/mL (≈ 69.7 µM)	10 mm	inactive	18 mm	25 µg/mL (≈ 69.7 µM)	12 mm	15 mm	50 µg/mL (≈ 139 µM)	–	–	–	–	–	MIC (Penicillium chrysogenum [6]): inactive; MIC (Aspergillus niger [8]): inactive
COc1cc(O)c(C(=O)/C=C/C=C(\Cl)c2ccc(Br)cc2)c(OC)c1	58%	8%	Non-toxic	14 mm	50 µg/mL (≈ 118 µM)	18 mm	12 mm	–	20 mm	–	20 mm	25 µg/mL (≈ 59 µM)	15 mm	18 mm	25 µg/mL (≈ 59 µM)	25 µg/mL (≈ 59 µM)	18 mm	25 µg/mL (≈ 59 µM)	25 µg/mL (≈ 59 µM)	50 µg/mL (≈ 118 µM)	inhibition zone (IZ) (Aspergillus niger [11]): 14 mm; MIC (Aspergillus niger [11]): 50 µg/mL (≈ 118 µM); inhibition zone (IZ) (Candida albicans [12]): 14 mm; MIC (Candida albicans [12]; Candida albicans, NCIM 3100, 72 h): 25 µg/mL (≈ 59 µM)
COc1cc(O)c(C(=O)/C=C/C=C(\Cl)c2ccc(Cl)cc2)c(OC)c1	74%	13%	Non-toxic	18 mm	25 µg/mL (≈ 65.9 µM)	15 mm	15 mm	50 µg/mL (≈ 132 µM)	17 mm	–	18 mm	25 µg/mL (≈ 65.9 µM)	15 mm	20 mm	25 µg/mL (≈ 65.9 µM)	50 µg/mL (≈ 132 µM)	12 mm	–	25 µg/mL (≈ 65.9 µM)	50 µg/mL (≈ 132 µM)	inhibition zone (IZ) (Aspergillus niger [11]): 16 mm; MIC (Aspergillus niger [11]): 50 µg/mL (≈ 132 µM); inhibition zone (IZ) (Candida albicans [12]): 12 mm
COc1ccc(/C(Cl)=C/C=C/C(=O)c2c(O)cc(OC)cc2OC)c(OC)c1	33%	0%	Non-toxic	14 mm	50 µg/mL (≈ 124 µM)	10 mm	–	–	10 mm	inactive	13 mm	–	–	–	–	–	14 mm	50 µg/mL (≈ 124 µM)	–	–	MIC (Proteus vulgaris [13]): inactive; MIC (Bacillus subtilis [14]): inactive; MIC (Escherichia coli [15]): inactive; MIC (Aspergillus niger [8]): inactive
COc1cc(O)c(C(=O)/C=C/C=C(\Cl)c2ccccc2Cl)c(OC)c1	43%	17%	Non-toxic	16 mm	50 µg/mL (≈ 132 µM)	14 mm	20 mm	25 µg/mL (≈ 65.9 µM)	14 mm	inactive	18 mm	25 µg/mL (≈ 65.9 µM)	14 mm	16 mm	50 µg/mL (≈ 132 µM)	50 µg/mL (≈ 132 µM)	16 mm	50 µg/mL (≈ 132 µM)	50 µg/mL (≈ 132 µM)	50 µg/mL (≈ 132 µM)	inhibition zone (IZ) (Aspergillus niger [11]): 16 mm; MIC (Aspergillus niger [11]): 50 µg/mL (≈ 132 µM)
GENTAMICIN	–	–	Non-toxic	–	–	–	–	–	–	–	–	–	–	–	–	–	–	–	–	–	–
